ChEMBL document CHEMBL1145774, “Synthesis and biological effects of novel 2-amino-3-naphthoylthiophenes as allosteric enhancers of the A1 adenosine receptor” (J Med Chem, 2003)

Assays:
[1] = molecular target: T1, Adenosine receptor A3 (Homo sapiens) (UniProt P0DMS8); assay: Ability to displace the binding of [3H]-MRE 3008-F20 to the ligand binding site of CHO:hA3 (human Adenosine receptor) at concentration of 10 uM
T1 sequence (whole entry): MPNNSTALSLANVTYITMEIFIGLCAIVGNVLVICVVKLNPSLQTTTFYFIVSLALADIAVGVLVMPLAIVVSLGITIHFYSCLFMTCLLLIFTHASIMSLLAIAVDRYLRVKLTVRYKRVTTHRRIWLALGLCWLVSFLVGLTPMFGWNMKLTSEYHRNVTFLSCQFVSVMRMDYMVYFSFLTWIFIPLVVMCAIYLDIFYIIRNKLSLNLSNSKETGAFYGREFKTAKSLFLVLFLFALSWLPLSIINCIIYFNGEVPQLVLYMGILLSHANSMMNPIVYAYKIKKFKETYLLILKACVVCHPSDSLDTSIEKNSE
In short: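 Assays used 2 nM [3H]MRE 3008F20 on CHO:hA3 membranes (100 µg protein, ADA-treated) for 150 min at 4 °C, in Tris-HCl with MgCl2 and 1 mM EDTA, pH 7.4, with compound from DMSO (1% final). Bound ligand was separated by filtration. Results are % displacement by 10 µM compound, ±STD, n = 3.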

[2] = molecular target: Adenosine receptor A2a (Homo sapiens) (UniProt P29274); assay: Ability to displace the binding of [3H]-ZM 241385, to the ligand binding site of CHO:hA2A (human Adenosine A2A receptor) at concentration of 10 uM
In short: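 CHO:hA2A membranes (100 µg protein, ADA-treated) were incubated with 2 nM [3H]ZM 241385 in Tris-HCl with MgCl2, pH 7.4, for 60 min at 4 °C, with compound from DMSO (1% final). Nonspecific binding was taken with 1 µM ZM241385. After filtration, results are % displacement by 10 µM compound, ±STD, n = 3.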

[3] = molecular target: T2, Adenosine receptor A1 (Homo sapiens) (UniProt P30542); assay: Dissociation of [3H]CCPA from Adenosine A1 receptor in CHO cells at 10 uM as percent K-1; assay type: cell-based
T2 sequence (whole entry): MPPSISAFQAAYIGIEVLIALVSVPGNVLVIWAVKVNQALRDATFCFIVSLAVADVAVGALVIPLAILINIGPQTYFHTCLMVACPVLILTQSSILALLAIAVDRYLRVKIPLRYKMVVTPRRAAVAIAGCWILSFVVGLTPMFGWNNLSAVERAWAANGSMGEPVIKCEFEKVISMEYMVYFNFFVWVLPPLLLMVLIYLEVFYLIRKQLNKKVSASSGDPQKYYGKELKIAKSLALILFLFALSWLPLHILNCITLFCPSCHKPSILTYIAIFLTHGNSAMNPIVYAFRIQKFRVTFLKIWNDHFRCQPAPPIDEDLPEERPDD
In short: (§1)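 [3H]CCPA was bound to ADA-treated CHO:hA1 membranes in 50 mM Tris-HCl pH 7.4 at 25 °C. Dissociation was started by adding R-PIA (1 µM) with test agent (10 µM), and specific binding was measured 2–180 min afterwards. Kinetic fits gave t1/2 and K-1, expressed as % change from control. Values are the mean of three experiments.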

[4] = molecular target: T2, Adenosine receptor A1 (Homo sapiens); assay: Percent change in cAMP content of CHO (Chinese hamster ovary) cells expressing human Adenosine A1 receptor at 10 uM; assay type: functional, cell-based
In short: (§2)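 CHO cells stably expressing human A1 receptor (~8000 fmol/mg protein) were grown in Ham's F-12 with 10% FBS and G-418 for 48 h to confluence. HCl (50 mM final) stopped the reaction, and cAMP was measured by radioimmunoassay. Values are % change versus no-compound control, mean ± SEM of six experiments.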

[5] = molecular target: T2, Adenosine receptor A1 (Homo sapiens); assay: Percent change in cAMP content of CHO (Chinese hamster ovary) cells expressing human Adenosine A1 receptor at 0.1 uM; assay type: functional, cell-based; in short: as §2
[6] = molecular target: T2, Adenosine receptor A1 (Homo sapiens); assay: Dissociation rate of [3H]CCPA from Adenosine A1 receptor expressing CHO cells at 10 uM as percent t1/2; assay type: cell-based; in short: as §1
[7] = molecular target: T2, Adenosine receptor A1 (Homo sapiens); assay: Percent change in cAMP content of CHO (Chinese hamster ovary) cells expressing human Adenosine A1 receptor at 1 uM; assay type: functional, cell-based; in short: as §2
[8] = molecular target: T2, Adenosine receptor A1 (Homo sapiens); assay: Ability to displace the binding of [3H]DPCPX to the ligand binding site of CHO:hA1 (human Adenosine A1 receptor) at concentration of 10 uM
In short: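 Membranes came from hypotonic lysis of CHO:hA1 cells, a 100 000g pellet and ADA 2 U/mL treatment for 30 min at 37 °C. Membranes (100 µg protein) were incubated with 1 nM [3H]DPCPX in Tris-HCl pH 7.4 for 150 min at 25 °C, with compound added from DMSO (1% final). Nonspecific binding was taken with 1 µM DPCPX, and bound ligand was separated on GF/B filters.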

[9] = molecular target: T2, Adenosine receptor A1 (Homo sapiens); assay: Percent change in cAMP content of CHO (Chinese hamster ovary) cells expressing human Adenosine A1 receptor at 0.01 uM; assay type: functional, cell-based; in short: as §2
[10] = molecular target: T2, Adenosine receptor A1 (Homo sapiens); assay: Percent change in cAMP in CHO cells expressing human Adenosine A1 receptor at 1 uM; assay type: functional, cell-based; in short: as §2

Sequence of Adenosine receptor A2a (Homo sapiens) (P29274 whole entry): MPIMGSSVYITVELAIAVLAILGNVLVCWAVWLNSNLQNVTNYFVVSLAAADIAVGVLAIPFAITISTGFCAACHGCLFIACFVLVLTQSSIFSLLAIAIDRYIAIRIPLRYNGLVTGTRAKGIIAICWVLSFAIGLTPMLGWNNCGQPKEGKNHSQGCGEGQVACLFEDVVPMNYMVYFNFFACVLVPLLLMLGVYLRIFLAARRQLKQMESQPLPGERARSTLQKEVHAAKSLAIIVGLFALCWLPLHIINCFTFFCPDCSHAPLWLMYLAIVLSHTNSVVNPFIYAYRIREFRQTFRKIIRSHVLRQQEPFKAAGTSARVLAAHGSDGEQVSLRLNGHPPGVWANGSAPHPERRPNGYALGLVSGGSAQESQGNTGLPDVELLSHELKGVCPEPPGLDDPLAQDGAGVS

SMILES: Nc1sc2c(c1C(=O)c1cccc3ccccc13)CCCC2
- inhibition [1]: 34.5%
- inhibition [2]: -0%
- K-1 decrease [3]: 23%
- Change [4]: -52%
- Change [5]: -15%
- T1/2 increase [6]: 29%
- Change [7]: -22%
- inhibition [8]: 2%
- Change [9]: -11%

SMILES: Nc1sc2c(c1C(=O)c1ccc3ccccc3c1)CCCC2
- inhibition [1]: -0%
- inhibition [2]: -0%
- K-1 decrease [3]: 9%
- Change [4]: -42%
- Change [5]: -24%
- T1/2 increase [6]: 10%
- Change [7]: -28%
- inhibition [8]: 3.3%
- Change [9]: -13%

SMILES: Nc1sc2c(c1C(=O)c1ccc(Br)c3ccccc13)CCC2
- inhibition [1]: 22%
- inhibition [2]: -0%
- K-1 decrease [3]: 4%
- Change [4]: -67%
- Change [5]: 19%
- T1/2 increase [6]: 4%
- Change [7]: -14%
- inhibition [8]: -0%
- Change [9]: 3%

SMILES: Nc1sc2c(c1C(=O)c1ccc(Cl)c3ccccc13)CCC2
- inhibition [1]: -0%
- inhibition [2]: -0%
- K-1 decrease [3]: 30%
- Change [4]: -55%
- Change [5]: 15%
- T1/2 increase [6]: 43%
- Change [7]: -27%
- inhibition [8]: -0%
- Change [9]: -10%

SMILES: Nc1sc2c(c1C(=O)c1ccc3ccccc3c1)CCC2
- inhibition [1]: 54%
- inhibition [2]: -0%
- K-1 decrease [3]: 29%
- Change [4]: -51%
- Change [5]: -14%
- T1/2 increase [6]: 42%
- Change [7]: -15%
- inhibition [8]: 14.5%
- Change [9]: -19%

SMILES: Nc1sc2c(c1C(=O)c1ccc(I)c3ccccc13)CCCC2
- inhibition [1]: 48%
- inhibition [2]: 3%
- K-1 decrease [3]: 38%
- Change [4]: -67%
- Change [5]: -4%
- T1/2 increase [6]: 60%
- Change [7]: -24%
- inhibition [8]: 15.3%
- Change [9]: -3%

SMILES: Cc1sc(N)c(C(=O)c2cccc(C(F)(F)F)c2)c1C
- inhibition [1]: 21%
- inhibition [2]: -0%
- K-1 decrease [3]: 30%
- Change [4]: -50%
- Change [5]: -7%
- T1/2 increase [6]: 43%
- Change [7]: -13%
- inhibition [8]: -0%
- Change [9]: -1%

SMILES: Cc1sc(N)c(C(=O)c2cccc3ccccc23)c1C
- inhibition [1]: 18%
- inhibition [2]: -0%
- K-1 decrease [3]: 46%
- Change [4]: -45%
- Change [10]: 6%
- Change [5]: -3%
- T1/2 increase [6]: 85%
- inhibition [8]: -0%
- Change [9]: -0.6%

SMILES: Nc1sc2c(c1C(=O)c1ccc(Br)c3ccccc13)CCCC2
- inhibition [1]: 48.5%
- inhibition [2]: 3%
- K-1 decrease [3]: 30%
- Change [4]: -72%
- Change [5]: -10%
- T1/2 increase [6]: 43%
- Change [7]: -29%
- inhibition [8]: 12%
- Change [9]: -6%

SMILES: Nc1sc2c(c1C(=O)c1cccc3ccccc13)CCC2
- inhibition [1]: -0%
- inhibition [2]: -0%
- K-1 decrease [3]: -0%
- Change [4]: -60%
- Change [5]: -6%
- T1/2 increase [6]: -0%
- Change [7]: -29%
- inhibition [8]: 8%
- Change [9]: -0.6%

SMILES: Nc1sc2c(c1C(=O)c1ccc(Cl)c3ccccc13)CCCC2
- inhibition [1]: 30.5%
- inhibition [2]: -0%
- K-1 decrease [3]: 27%
- Change [4]: -44%
- Change [5]: 3%
- T1/2 increase [6]: 36%
- Change [7]: -25%
- inhibition [8]: 4.8%
- Change [9]: -11%

SMILES: Nc1sc2c(c1C(=O)c1ccc(I)c3ccccc13)CCC2
- inhibition [1]: -0%
- inhibition [2]: -0%
- K-1 decrease [3]: 29%
- Change [4]: -75%
- Change [5]: -8%
- T1/2 increase [6]: 41%
- Change [7]: -22%
- inhibition [8]: 3.3%
- Change [9]: -6%

SMILES: Nc1sc2ccccc2c1C(=O)c1cccc2ccccc12
- inhibition [1]: 19%
- inhibition [2]: -0%
- Change [4]: -37%
- Change [5]: 9%
- Change [7]: 1%
- inhibition [8]: 13.5%
- Change [9]: 17%
